ChEMBL document CHEMBL1155319, “Discovery of novel selective HER-2 sheddase inhibitors through optimization of P1 moiety” (Bioorg Med Chem Lett, 2009)

Key:
[1] = target: T1, Disintegrin and metalloproteinase domain-containing protein 10 (Homo sapiens, UniProt O14672); assay: Inhibition of ADAM-10
T1 sequence (O14672 whole entry): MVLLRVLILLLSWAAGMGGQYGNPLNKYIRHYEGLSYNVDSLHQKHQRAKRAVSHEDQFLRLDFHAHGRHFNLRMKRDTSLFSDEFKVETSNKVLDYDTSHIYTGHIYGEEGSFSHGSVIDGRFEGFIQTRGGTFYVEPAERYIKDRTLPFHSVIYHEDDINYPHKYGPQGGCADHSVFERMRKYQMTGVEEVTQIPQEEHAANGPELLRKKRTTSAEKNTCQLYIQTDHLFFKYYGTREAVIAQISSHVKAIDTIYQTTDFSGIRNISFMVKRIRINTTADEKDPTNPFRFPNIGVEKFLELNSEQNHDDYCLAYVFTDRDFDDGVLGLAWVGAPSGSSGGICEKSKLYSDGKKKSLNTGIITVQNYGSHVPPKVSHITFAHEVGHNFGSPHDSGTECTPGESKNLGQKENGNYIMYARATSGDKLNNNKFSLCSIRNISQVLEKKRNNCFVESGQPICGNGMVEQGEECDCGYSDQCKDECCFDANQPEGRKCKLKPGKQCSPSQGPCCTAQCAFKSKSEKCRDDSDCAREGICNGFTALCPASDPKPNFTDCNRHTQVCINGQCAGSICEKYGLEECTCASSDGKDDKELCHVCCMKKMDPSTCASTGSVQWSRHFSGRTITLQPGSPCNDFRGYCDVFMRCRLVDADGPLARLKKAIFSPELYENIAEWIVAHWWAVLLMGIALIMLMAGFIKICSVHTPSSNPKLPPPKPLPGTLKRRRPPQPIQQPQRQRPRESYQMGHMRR

[2] = target: 72 kDa type IV collagenase (Homo sapiens, UniProt P08253); assay: Inhibition of MMP-2
Sequence of 72 kDa type IV collagenase (P08253 whole entry): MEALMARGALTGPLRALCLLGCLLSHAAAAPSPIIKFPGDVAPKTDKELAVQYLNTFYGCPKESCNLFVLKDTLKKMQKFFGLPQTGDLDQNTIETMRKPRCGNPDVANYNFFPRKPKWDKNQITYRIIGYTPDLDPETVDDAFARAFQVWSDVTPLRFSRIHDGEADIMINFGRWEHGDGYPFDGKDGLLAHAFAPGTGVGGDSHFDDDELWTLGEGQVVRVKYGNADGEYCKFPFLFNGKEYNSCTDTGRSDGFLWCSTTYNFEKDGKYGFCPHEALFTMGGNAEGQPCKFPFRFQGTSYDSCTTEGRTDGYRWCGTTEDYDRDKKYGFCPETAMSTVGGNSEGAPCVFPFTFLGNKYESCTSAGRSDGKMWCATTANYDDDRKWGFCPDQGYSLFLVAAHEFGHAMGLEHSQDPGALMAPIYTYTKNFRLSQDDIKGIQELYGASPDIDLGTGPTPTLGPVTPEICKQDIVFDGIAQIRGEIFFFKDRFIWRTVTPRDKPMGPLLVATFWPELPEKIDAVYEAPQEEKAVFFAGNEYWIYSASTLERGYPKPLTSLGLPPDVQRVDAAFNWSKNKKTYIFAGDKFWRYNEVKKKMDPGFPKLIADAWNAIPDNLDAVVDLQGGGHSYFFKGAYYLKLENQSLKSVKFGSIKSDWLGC

Interstitial collagenase = target: T2, Interstitial collagenase (Homo sapiens, UniProt P03956); assay: Inhibition of MMP-1
T2 sequence (P03956 whole entry): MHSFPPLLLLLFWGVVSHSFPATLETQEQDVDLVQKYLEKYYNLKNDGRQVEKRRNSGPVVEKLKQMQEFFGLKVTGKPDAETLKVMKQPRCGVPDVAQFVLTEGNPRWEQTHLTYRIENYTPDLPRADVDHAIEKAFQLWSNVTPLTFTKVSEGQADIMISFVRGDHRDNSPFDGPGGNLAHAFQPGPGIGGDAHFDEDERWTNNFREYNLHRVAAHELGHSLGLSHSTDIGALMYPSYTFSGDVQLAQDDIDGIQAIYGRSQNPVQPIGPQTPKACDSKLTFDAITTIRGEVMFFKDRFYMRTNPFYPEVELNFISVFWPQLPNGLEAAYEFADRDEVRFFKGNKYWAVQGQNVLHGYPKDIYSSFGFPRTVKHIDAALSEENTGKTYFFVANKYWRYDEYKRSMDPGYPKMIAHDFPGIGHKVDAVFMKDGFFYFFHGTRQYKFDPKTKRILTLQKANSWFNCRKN

Stromelysin-1 = Stromelysin-1 (Homo sapiens, UniProt P08254); assay: Inhibition of MMP-3
Sequence of Stromelysin-1 (P08254 whole entry): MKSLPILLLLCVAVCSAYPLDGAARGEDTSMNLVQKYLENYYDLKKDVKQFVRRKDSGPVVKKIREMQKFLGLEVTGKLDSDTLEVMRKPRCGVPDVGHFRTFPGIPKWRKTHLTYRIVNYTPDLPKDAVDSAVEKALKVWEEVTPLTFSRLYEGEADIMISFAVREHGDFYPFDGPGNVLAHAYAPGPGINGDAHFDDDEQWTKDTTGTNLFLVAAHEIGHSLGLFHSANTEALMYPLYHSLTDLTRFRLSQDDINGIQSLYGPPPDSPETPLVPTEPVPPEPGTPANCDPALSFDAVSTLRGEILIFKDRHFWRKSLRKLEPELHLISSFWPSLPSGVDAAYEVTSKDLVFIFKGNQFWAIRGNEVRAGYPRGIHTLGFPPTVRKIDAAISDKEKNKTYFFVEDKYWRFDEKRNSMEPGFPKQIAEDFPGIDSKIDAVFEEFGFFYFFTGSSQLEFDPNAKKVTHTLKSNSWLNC

[3] = target: Matrix metalloproteinase-9 (Homo sapiens, UniProt P14780); assay: Inhibition of MMP-9
Sequence of Matrix metalloproteinase-9 (P14780 whole entry): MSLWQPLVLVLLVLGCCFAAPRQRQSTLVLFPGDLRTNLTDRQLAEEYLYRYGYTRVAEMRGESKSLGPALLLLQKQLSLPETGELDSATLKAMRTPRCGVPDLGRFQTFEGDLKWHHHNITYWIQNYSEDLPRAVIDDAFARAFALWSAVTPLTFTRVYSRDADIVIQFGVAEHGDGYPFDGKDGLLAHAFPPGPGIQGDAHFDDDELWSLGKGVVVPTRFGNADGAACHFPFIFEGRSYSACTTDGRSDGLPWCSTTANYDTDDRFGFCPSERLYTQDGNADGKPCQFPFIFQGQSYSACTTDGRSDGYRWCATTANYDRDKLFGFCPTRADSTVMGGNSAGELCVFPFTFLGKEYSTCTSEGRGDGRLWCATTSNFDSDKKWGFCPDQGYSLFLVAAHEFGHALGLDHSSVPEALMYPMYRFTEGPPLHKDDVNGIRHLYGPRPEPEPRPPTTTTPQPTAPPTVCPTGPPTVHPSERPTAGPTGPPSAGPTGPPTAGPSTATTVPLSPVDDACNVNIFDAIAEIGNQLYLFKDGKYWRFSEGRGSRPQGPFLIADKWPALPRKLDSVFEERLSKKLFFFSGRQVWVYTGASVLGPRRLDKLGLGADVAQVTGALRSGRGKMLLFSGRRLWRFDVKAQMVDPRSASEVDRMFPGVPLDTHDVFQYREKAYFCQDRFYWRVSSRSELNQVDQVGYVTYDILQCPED

Mus musculus = assay: AUC in mouse at 5 mg/kg, po; assay type: ADME, organism-based, Plasma; set-up: dose 5 mg/kg, route oral; conditions: in vivo
Method in brief: (§1)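 Oral dose of 5 mg/kg, given as a suspension.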

[4] = Half life in mouse at 5 mg/kg, po; assay type: ADME, organism-based; set-up: dose 5 mg/kg, route oral; conditions: in vivo; method in brief: as §1
[5] = Permeability across human Caco-2 cells; assay type: ADME, cell-based
[6] = Clearance in human microsome; assay type: ADME; conditions: microsomes
Method in brief: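 Clearance projected from incubation with human microsomes and expressed in L/h/kg.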

Row | SMILES | IC50 [1] | IC50 [2] | IC50 (Interstitial collagenase) | IC50 (Stromelysin-1) | IC50 [3] | AUC (Mus musculus) | half-life [4] | Papp [5] | CL [6]
1 | NCCCCNC(=O)CC1CN[C@H](C(=O)N2CCC(c3ccccc3)C2)[C@@H](C(=O)NO)C1 (some centres undefined) | 161 nM | 1660 nM |  |  |  |  |  |  | 
2 | CN(C(=O)c1ccccc1)C1CN[C@H](C(=O)N2CC[C@H](c3ccccc3)C2)[C@@H](C(=O)NO)C1 (some centres undefined) | 84 nM | 210 nM |  |  |  |  |  |  | 
3 | COC(=O)N1C[C@@H](OC(=O)N2CCCC2)C[C@H](C(=O)NO)[C@H]1C(=O)N1CCN(c2ccccc2)CC1 | 20 nM | 613 nM | > 5000 nM | > 5000 nM | > 5000 nM |  |  |  | 
4 | CN1C[C@@H](OC(=O)N2CCCCCC2)C[C@H](C(=O)NO)[C@H]1C(=O)N1CCN(c2ccccc2)CC1 | 35 nM | 843 nM | > 5000 nM | > 5000 nM | > 5000 nM |  |  |  | 
5 | CN1C[C@@H](OC(=O)N2CCCCCCC2)C[C@H](C(=O)NO)[C@H]1C(=O)N1CCN(c2ccccc2)CC1 | 26 nM | 1470 nM | > 5000 nM | > 5000 nM | > 5000 nM | 323 nM/L.hr | 52.8 min |  | 
6 | CN1C[C@@H](OC(=O)N2CC=CC2)C[C@H](C(=O)NO)[C@H]1C(=O)N1CCN(c2ccccc2)CC1 | 30 nM | 581 nM | > 5000 nM | > 5000 nM | > 5000 nM |  |  |  | 
7 | CN1C[C@@H](OC(=O)N2CCCCC2)C[C@H](C(=O)NO)[C@H]1C(=O)N1CCN(c2ccccc2)CC1 | 9.6 nM | 344 nM | > 5000 nM | > 5000 nM | > 5000 nM |  |  | 0.9 ×10⁻⁶ cm/s | 9.67 mL/min/kg
8 | CN1C[C@@H](OC(=O)N2CCC(F)(F)C2)C[C@H](C(=O)NO)[C@H]1C(=O)N1CCN(c2ccccc2)CC1 | 125 nM | > 2000 nM |  |  |  |  |  |  | 
9 | CN1C[C@@H](OC(=O)N2CCC2)C[C@H](C(=O)NO)[C@H]1C(=O)N1CCN(c2ccccc2)CC1 | 20 nM | 432 nM | > 5000 nM | > 5000 nM | > 5000 nM |  |  |  | 
10 | CC(C)C(=O)N(C)C1CN[C@H](C(=O)N2CC[C@H](c3ccccc3)C2)[C@@H](C(=O)NO)C1 (some centres undefined) | 138 nM | 502 nM |  |  |  |  |  |  | 
11 | CN(C)C(=O)O[C@H]1C[C@H](C(=O)NO)[C@@H](C(=O)N2CCN(c3ccccc3)CC2)N(C)C1 | 58 nM | 730 nM | > 5000 nM | > 5000 nM | > 5000 nM |  |  |  | 

Continued, values first:

Row | IC50 [1] | IC50 [2] | IC50 (Interstitial collagenase) | IC50 (Stromelysin-1) | IC50 [3] | AUC (Mus musculus) | half-life [4] | Papp [5] | CL [6] | SMILES
12 | 17 nM | < 5 nM |  |  |  |  |  |  |  | O=C(NO)[C@H]1CC(CC(=O)N2CCCC2)CN[C@@H]1C(=O)N1CC=C(c2ccccc2)CC1 (some centres undefined)
13 | 11 nM | < 5 nM |  |  |  |  |  |  |  | CC(C)OC(=O)N(C)C1CN[C@H](C(=O)N2CC=C(c3ccccc3)CC2)[C@@H](C(=O)NO)C1 (some centres undefined)
14 |  | < 5 nM |  |  |  |  |  |  |  | O=C(NO)[C@H]1CC2(CC2)CN[C@@H]1C(=O)N1CC=C(c2ccccc2)CC1
15 | 18 nM | 471 nM | > 5000 nM | > 5000 nM | > 5000 nM |  |  |  |  | CN1C[C@@H](OC(=O)N2CCCC2)C[C@H](C(=O)NO)[C@H]1C(=O)N1CCN(c2ccccc2)CC1
16 | 186 nM | > 2000 nM | 2500 nM | > 5000 nM | > 5000 nM |  |  |  |  | O=C(NO)[C@H]1CC(OC(=O)N2CCCC2)CN[C@@H]1C(=O)N1Cc2ccccc2C1 (some centres undefined)
17 | 83 nM | > 2000 nM | > 5000 nM | > 5000 nM | > 5000 nM |  |  |  |  | O=C(NO)[C@H]1CC(OC(=O)N2CCCC2)CN[C@@H]1C(=O)N1CC[C@H](c2ccccc2)C1 (some centres undefined)
18 | 12 nM | 12 nM |  |  |  |  |  |  |  | CN(C(=O)c1ccccc1)C1CN[C@H](C(=O)N2CC=C(c3ccccc3)CC2)[C@@H](C(=O)NO)C1 (some centres undefined)
19 | 60 nM |  | > 5000 nM | > 5000 nM | > 5000 nM |  |  |  |  | O=C(NO)[C@H]1C[C@H](OC(=O)N2CCCC2)CN[C@@H]1C(=O)N1CC=C(c2ccccc2)C1
20 | 99 nM | > 2000 nM | > 5000 nM | > 5000 nM | > 5000 nM |  |  |  |  | O=C(NO)[C@H]1C[C@H](OC(=O)N2CCCC2)CN[C@@H]1C(=O)N1CCC(c2ccccc2)CC1
21 | 11 nM | 235 nM | > 5000 nM | > 5000 nM | > 5000 nM |  |  |  |  | O=C(NO)[C@H]1C[C@H](OC(=O)N2CCCC2)CN[C@@H]1C(=O)N1CCN(c2ccccc2)CC1
22 | 23 nM | 11 nM |  |  |  |  |  |  |  | CC(C)C(=O)N(C)C1CN[C@H](C(=O)N2CC=C(c3ccccc3)CC2)[C@@H](C(=O)NO)C1 (some centres undefined)
23 | 78 nM | < 5 nM |  |  |  |  |  |  |  | O=C(NO)[C@H]1C[C@@H](OC(=O)N2CCCC2)CN[C@@H]1C(=O)N1CC=C(c2ccccc2)CC1
24 | 9 nM | 102 nM | > 5000 nM | > 5000 nM | 498 nM |  |  |  |  | O=C(NO)[C@H]1CC(OC(=O)N2CCCC2)CN[C@@H]1C(=O)N1CC=C(c2ccccc2)CC1 (some centres undefined)
25 | 14 nM | 365 nM |  |  |  |  |  |  |  | O=C(NO)[C@H]1CC(CC(=O)N2CCCC2)CN[C@@H]1C(=O)N1CC[C@H](c2ccccc2)C1 (some centres undefined)
